According to ChEMBL document CHEMBL1926642, “Relevance of the C-5 position to schweinfurthin induced cytotoxicity” (2011):

What was measured:
Assay type in all cases: functional
[1] = system: NCI-H522; assay: Growth inhibition of human NCI-H522 cells after 48 hrs by sulforhodamine B assay; settings: NCI-H522, 48 h
[2] = system: A498; assay: Growth inhibition of human A498 cells after 48 hrs by sulforhodamine B assay; settings: A498, 48 h
[3] = system: SNB-19; assay: Growth inhibition of human SNB19 cells after 48 hrs by sulforhodamine B assay; settings: SNB-19, 48 h
[4] = system: NCI-H23; assay: Growth inhibition of human NCI-H23 cells after 48 hrs by sulforhodamine B assay; settings: NCI-H23, 48 h
[5] = system: MOLT-4; assay: Growth inhibition of human MOLT4 cells after 48 hrs by sulforhodamine B assay; settings: MOLT-4, 48 h
[6] = system: RXF 393; assay: Growth inhibition of human RXF393 cells after 48 hrs by sulforhodamine B assay; settings: RXF 393, 48 h
[7] = system: OVCAR-5; assay: Growth inhibition of human OVCAR5 cells after 48 hrs by sulforhodamine B assay; settings: OVCAR-5, 48 h
[8] = system: HCC 2998; assay: Growth inhibition of human HCC2998 cells after 48 hrs by sulforhodamine B assay; settings: HCC 2998, 48 h
[9] = system: ACHN; assay: Growth inhibition of human ACHN cells after 48 hrs by sulforhodamine B assay
[10] = system: SK-MEL-2; assay: Growth inhibition of human SK-MEL-2 cells after 48 hrs by sulforhodamine B assay; settings: SK-MEL-2, 48 h
[11] = system: OVCAR-3; assay: Growth inhibition of human OVCAR3 cells after 48 hrs by sulforhodamine B assay; settings: OVCAR-3, 48 h
[12] = system: HCT-15; assay: Growth inhibition of human HCT15 cells after 48 hrs by sulforhodamine B assay; settings: HCT-15, 48 h
[13] = system: SK-OV-3; assay: Growth inhibition of human SKOV3 cells after 48 hrs by sulforhodamine B assay; settings: SK-OV-3, 48 h
[14] = system: SF-539; assay: Growth inhibition of human SF539 cells after 48 hrs by sulforhodamine B assay; settings: SF-539, 48 h
[15] = system: OVCAR-4; assay: Growth inhibition of human OVCAR4 cells after 48 hrs by sulforhodamine B assay; settings: OVCAR-4, 48 h
[16] = system: NCI-H226; assay: Growth inhibition of human NCI-H226 cells after 48 hrs by sulforhodamine B assay; settings: NCI-H226, 48 h
[17] = system: SK-MEL-28; assay: Growth inhibition of human SK-MEL-28 cells after 48 hrs by sulforhodamine B assay; settings: SK-MEL-28, 48 h
[18] = system: HCT-116; assay: Growth inhibition of human HCT116 cells after 48 hrs by sulforhodamine B assay; settings: HCT-116, 48 h
[19] = system: UACC-62; assay: Growth inhibition of human UACC62 cells after 48 hrs by sulforhodamine B assay; settings: UACC-62, 48 h
[20] = system: LOX IMVI; assay: Growth inhibition of human LOXIMVI cells after 48 hrs by sulforhodamine B assay
[21] = system: RPMI-8226; assay: Growth inhibition of human RPMI8226 cells after 48 hrs by sulforhodamine B assay; settings: RPMI-8226, 48 h
[22] = system: MDA-MB-468; assay: Growth inhibition of human MDA-MB-468 cells after 48 hrs by sulforhodamine B assay; settings: MDA-MB-468, 48 h
[23] = system: CCRF-CEM; assay: Growth inhibition of human CCRF-CEM cells after 48 hrs by sulforhodamine B assay
[24] = Growth inhibition of human Hs 578T cells after 48 hrs by sulforhodamine B assay
[25] = system: Malme-3M; assay: Growth inhibition of human MALME-3M cells after 48 hrs by sulforhodamine B assay
[26] = system: HL-60(TB); assay: Growth inhibition of human HL-60(TB) cells after 48 hrs by sulforhodamine B assay; settings: HL-60, 48 h
How it was run: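 Run in the NCI 60 cell-line screen as the full 5-dose assay that follows initial single-dose testing; GI50 is read from the dose series.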

[27] = system: SN12C; assay: Growth inhibition of human SN12C cells after 48 hrs by sulforhodamine B assay
[28] = system: NCI-H322M; assay: Growth inhibition of human NCI-H322M cells after 48 hrs by sulforhodamine B assay
[29] = system: SF-268; assay: Growth inhibition of human SF268 cells after 48 hrs by sulforhodamine B assay; settings: SF-268, 48 h
[30] = system: NCI/ADR-RES; assay: Growth inhibition of human NCI/ADR-RES cells after 48 hrs by sulforhodamine B assay
[31] = system: MDA-MB-231; assay: Growth inhibition of human MDA-MB-231/ATCC cells after 48 hrs by sulforhodamine B assay; settings: MDA-MB-231, 48 h
[32] = system: T47D; assay: Growth inhibition of human T47D cells after 48 hrs by sulforhodamine B assay
[33] = read-out: pLC50 (the source's name) (converted)

COCOc1cc(/C=C/c2cc(CO)c3c(c2)C[C@@H]2C(C)(C)[C@H](O)CC[C@@]2(C)O3)cc(OC)c1C/C=C(\C)CCC=C(C)C
GI50 [1]: 10.5 µM
LC50 [1]: 77.6 µM
TGI ([1]; read-out: pTGI (converted)): 28.2 µM
GI50 [2]: 0.933 µM
LC50 [2]: 50.1 µM
TGI ([2]; read-out: pTGI (converted)): 19.5 µM
GI50 [3]: 11.2 µM
LC50 [3]: 77.6 µM
TGI ([3]; read-out: pTGI (converted)): 29.5 µM
GI50 [4]: 4.17 µM
LC50 [4]: 74.1 µM
TGI ([4]; read-out: pTGI (converted)): 24.5 µM
GI50 [5]: 0.398 µM
LC50 [5]: > 100 µM
TGI ([5]; read-out: pTGI (converted)): > 100 µM
GI50 [6]: 0.0661 µM
LC50 (50% lethal concentration) [6]: 2.69 µM
TGI ([6]; read-out: pTGI (converted)): 0.355 µM
GI50 [7]: 6.61 µM
LC50 [7]: > 100 µM
TGI ([7]; read-out: pTGI (converted)): 41.7 µM
GI50 [8]: 10.7 µM
LC50 [8]: 70.8 µM
TGI ([8]; read-out: pTGI (converted)): 27.5 µM
GI50 [9]: 2.24 µM
LC50 [9]: > 100 µM
TGI ([9]; read-out: pTGI (converted)): 50.1 µM
GI50 [10]: 17.8 µM
LC50 [10]: > 100 µM
TGI ([10]; read-out: pTGI (converted)): 66.1 µM
GI50 [11]: 12.6 µM
LC50 [11]: 60.3 µM
TGI ([11]; read-out: pTGI (converted)): 27.5 µM
GI50 [12]: 1.35 µM
LC50 [12]: 81.3 µM
TGI ([12]; read-out: pTGI (converted)): 10.2 µM
GI50 [13]: 19.5 µM
LC50 [13]: > 100 µM
TGI ([13]; read-out: pTGI (converted)): 81.3 µM
GI50 [14]: 0.141 µM
LC50 [14]: > 100 µM
TGI ([14]; read-out: pTGI (converted)): 12.6 µM
GI50 [15]: 7.24 µM
LC50 [15]: > 100 µM
TGI ([15]; read-out: pTGI (converted)): 44.7 µM
GI50 [16]: 14.5 µM
LC50 [16]: 64.6 µM
TGI ([16]; read-out: pTGI (converted)): 30.2 µM
GI50 [17]: 1.2 µM
CC50 [17, 33]: > 100 µM
TGI ([17]; read-out: pTGI (converted)): 30.9 µM
GI50 [18]: 3.47 µM
LC50 [18]: 45.7 µM
TGI ([18]; read-out: pTGI (converted)): 18.2 µM
GI50 [19]: 0.55 µM
LC50 (50% lethal concentration) [19]: 57.5 µM
TGI ([19]; read-out: pTGI (converted)): 10.7 µM
GI50 [20]: 0.55 µM
LC50 [20]: 18.2 µM
TGI ([20]; read-out: pTGI (converted)): 3.02 µM
GI50 [21]: 0.479 µM
LC50 [21]: > 100 µM
TGI ([21]; read-out: pTGI (converted)): > 100 µM
GI50 [22]: 1.78 µM
LC50 [22]: 49 µM
TGI ([22]; read-out: pTGI (converted)): 12.3 µM
GI50 [23]: 1.02 µM
LC50 [23]: > 100 µM
TGI ([23]; read-out: pTGI (converted)): > 100 µM
GI50 [24]: 0.55 µM
CC50 [24, 33]: > 100 µM
TGI ([24]; read-out: pTGI (converted)): > 100 µM
GI50 [25]: 11.7 µM
LC50 [25]: > 100 µM
TGI ([25]; read-out: pTGI (converted)): 67.6 µM
GI50 [26]: 0.661 µM
CC50 [26, 33]: > 100 µM
TGI ([26]; read-out: pTGI (converted)): 33.9 µM
GI50 [27]: 6.61 µM
LC50 [27]: 58.9 µM
TGI ([27]; read-out: pTGI (converted)): 22.4 µM
GI50 [28]: 22.4 µM
LC50 [28]: > 100 µM
TGI ([28]; read-out: pTGI (converted)): 91.2 µM
GI50 [29]: 4.07 µM
LC50 [29]: 55 µM
TGI ([29]; read-out: pTGI (converted)): 20.9 µM
GI50 [30]: 8.13 µM
LC50 [30]: 95.5 µM
TGI ([30]; read-out: pTGI (converted)): 29.5 µM
GI50 [31]: 1.62 µM
CC50 [31, 33]: 57.5 µM
TGI ([31]; read-out: pTGI (converted)): 14.5 µM
GI50 [32]: 11.5 µM
LC50 [32]: > 100 µM
TGI ([32]; read-out: pTGI (converted)): 49 µM
